HSP90 inh – blocks HSP90-mediated luciferase refolding in reticulocyte lysate. Rabbit reticulocyte lysate, luciferase refolding luminescence, 3 h. inhibition, % at 5.6 µM. 290,000 compounds, 0.91% hits. AID 1789;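 active means inhibition above the screen-wide mean plus 3 SD, computed separately per campaign, cut at about 16% in these data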;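 further: 0% = DMSO wells and 100% = 60 µM geldanamycin wells; inhibitors lower the luminescence because luciferase stays unfolded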
SENP1 inh – SENP1 (human) catalytic domain inhibition; Q9P0U3; recombinant SENP1 catalytic domain, CyPet-SUMO1-YPet FRET cleavage; inhibition, % at 10 µM; 360,000 compounds, 0.21% hits; AID 624204;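 active means inhibition at least 30% at 10 µM, raw YFP signal under a set limit, fluorescence ratio 0.5 to 1.5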;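 further: 0% = enzyme with DMSO and 100% = no enzyme wells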
Target sequence (Q9P0U3 419-644 limits assumed): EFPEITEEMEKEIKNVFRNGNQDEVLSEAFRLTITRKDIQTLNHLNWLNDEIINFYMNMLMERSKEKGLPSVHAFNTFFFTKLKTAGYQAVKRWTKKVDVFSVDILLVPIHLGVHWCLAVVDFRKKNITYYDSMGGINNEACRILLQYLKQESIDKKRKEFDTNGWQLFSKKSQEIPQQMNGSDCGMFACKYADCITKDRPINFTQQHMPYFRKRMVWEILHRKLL
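System: Recombinant human SENP1 catalytic domain, His6-tagged | Incubation: Enzyme reaction for 50 min at room temperature, dark | Medium: Tris pH 8 with BME, BSA, NP40 and catalase | Also added: 25 nM SUMO1 FRET substrate | Compound: 10 µM single point, 0.5% DMSO | Measured by: FRET fluorescence in CFP and YFP emission channels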
SENP7 inh – SENP7 protease inhibition; Q9BQF6; AID 434973; recombinant SENP7, Z-RLRGG-aminoluciferin luminescence, 40 min; inhibition, % at 5 µM; 330,000 compounds, 1.5% hits;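 active means inhibition above about 50% at the single test dose, limit read from the data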;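 further: plate controls were DMSO with enzyme for no effect and no enzyme buffer wells for full effect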
SENP6 block – blocks the human protease SENP6. Q9GZR1. Recombinant SENP6 catalytic domain, aminoluciferin luminescence. inhibition, % at 10 µM. 330,000 compounds, 1.8% hits. AID 2599;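 active means inhibition above about 50% at the single tested dose, limit read from the data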;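 further: plate controls were DMSO wells with enzyme for no effect and DMSO wells lacking enzyme for full effect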
Target sequence (Q9GZR1 628-1112 limits assumed): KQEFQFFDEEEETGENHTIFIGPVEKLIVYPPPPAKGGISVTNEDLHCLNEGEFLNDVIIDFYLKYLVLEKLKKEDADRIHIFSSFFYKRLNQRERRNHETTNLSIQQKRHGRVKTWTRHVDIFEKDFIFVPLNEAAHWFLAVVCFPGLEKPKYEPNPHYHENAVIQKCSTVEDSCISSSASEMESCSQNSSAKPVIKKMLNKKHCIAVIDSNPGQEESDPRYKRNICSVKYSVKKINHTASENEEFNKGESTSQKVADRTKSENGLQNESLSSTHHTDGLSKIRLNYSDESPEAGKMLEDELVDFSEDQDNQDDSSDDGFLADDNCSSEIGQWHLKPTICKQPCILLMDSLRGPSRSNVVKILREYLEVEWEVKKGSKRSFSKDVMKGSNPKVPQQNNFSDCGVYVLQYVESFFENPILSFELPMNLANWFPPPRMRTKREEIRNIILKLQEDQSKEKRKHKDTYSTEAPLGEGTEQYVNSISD
SENP8 block-1 – SENP8 protease inhibition; Q96LD8; purified SENP8, Z-RLRGG-aminoluciferin cleavage, luminescence; inhibition, % at 10 µM; 330,000 compounds, 1.2% hits; AID 2540; in the data active means inhibition above about 50%
SENP8 block-2 – inhibitors of human SENP8 protease; Q96LD8; recombinant SENP8, Nedd8 substrate fluorescence; inhibition, % at 20 µM; 360,000 compounds, 0.64% hits; in the data active means inhibition mostly above about 40%, no sharp cut-off; inactive means mostly below about 27%
SENP8 confirm – confirmation of human SENP8 protease inhibitors; Recombinant SENP8, Z-RLRGG-aminoluciferin luminescence, 60 min; inhibition, % at 12.5 µM; 6,200 compounds, 40% hits; shares compounds with SENP7 inh; AID 488912;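 active means mean inhibition across replicates above about 50%, limit read from the data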
SENP6 confirm – human SENP6 inhibition, confirmed; shares compounds with SENP7 inh; recombinant SENP6, Z-RLRGG-aminoluciferin luminescence; inhibition, % at 12.5 µM; 6,200 compounds, 58% hits
SENP7 confirm – confirmation of human SENP7 protease inhibitors. shares compounds with SENP7 inh. recombinant SENP7, Z-RLRGG-aminoluciferin luminescence, 40 min. inhibition, % at 12.5 µM. 6,200 compounds, 69% hits
Casp3 SENP sel – selectivity test for SENP inhibitors: human caspase-3 inhibition; shares compounds with SENP7 inh; purified caspase-3, Z-DEVD-aminoluciferin luminescence, 60 min; inhibition, % at 12.5 µM; 6,200 compounds, 60% hits; AID 488918;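 active means mean inhibition above about 50%, limit read from the data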;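 further: plate controls were enzyme with DMSO for no effect and wells without caspase-3 for full effect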
Luc interf – interferes with luciferase luminescence in SENP counter-screen; 6,200 compounds, 39% hits; Pre-incubated SENP8/Z-RLRGG-aminoluciferin, luciferase luminescence interference; inhibition, % at 12.5 µM; shares compounds with SENP7 inh;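 active means mean inhibition above about 50% when retested at one dose, limit read from the data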;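 further: plate controls were DMSO wells with completed reaction for no effect and substrate without enzyme for full effect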
Active calls of the source: *. In the library only some 2.9% were active in any assay of this set; here they are far more common.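 How the source made its calls, unless noted: active means mean inhibition above about 50% in the one-dose retest (limit read from the data); inactive means the rest.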

Cc1ccc(-c2cc3c(N=O)c4ccccc4c-3n[nH]2)cc1 was read as HSP90 inh 58.4*, SENP1 inh -1.2, SENP7 inh 100.6*, SENP6 block 99.8*, SENP8 block-1 22.9, SENP8 block-2 0.3, SENP8 confirm 39.0, SENP6 confirm 29.5, SENP7 confirm 20.7, Casp3 SENP sel 54.8* and Luc interf 8.5.
O=C(Nc1ccc(Cl)cc1[N+](=O)[O-])c1ccc2c(c1)OCCO2 was read as HSP90 inh 0.9, SENP1 inh 2.9, SENP7 inh 63.8*, SENP6 block 16.8, SENP8 block-1 -16.0, SENP8 block-2 9.4, SENP8 confirm 15.3, SENP6 confirm 10.3, SENP7 confirm 8.5, Casp3 SENP sel 6.5 and Luc interf -4.9.
`O=C(N/N=C/c1ccccc1Cl)c1cccc(F)c1` gave HSP90 inh -2.0, SENP1 inh 2.9, SENP7 inh 72.5*, SENP6 block 69.3*, SENP8 block-1 53.3*, SENP8 block-2 15.1, SENP8 confirm 3.6, SENP6 confirm 70.3*, SENP7 confirm 91.5*, Casp3 SENP sel 76.1* and Luc interf 67.5*.
Screening O=C(Nc1ccccn1)c1ccc(Cl)c(S(=O)(=O)N2CCc3ccccc32)c1 returned SENP1 inh 4.7, SENP7 inh -1.1, SENP6 block 1.2, SENP8 block-1 -4.4 and SENP8 block-2 5.6.
For Cc1occc1C(=O)N/N=C/c1ccccc1[N+](=O)[O-] the results were HSP90 inh 0.7, SENP1 inh 1.5, SENP7 inh 73.0*, SENP6 block 55.5*, SENP8 block-1 36.9, SENP8 block-2 8.5, SENP8 confirm 46.8, SENP6 confirm 47.1, SENP7 confirm 85.0*, Casp3 SENP sel 83.6* and Luc interf 31.8.
For COC(=O)Nc1ccc(S(=O)(=O)N2c3ccccc3CCC2C)cc1 (stereo not given) the results were HSP90 inh 1.6, SENP1 inh 1.4, SENP7 inh -5.1, SENP6 block -15.8, SENP8 block-1 -2.5 and SENP8 block-2 20.6.
For CCCCNc1c(-c2ccc(SC3CCCCC3)cc2)nc2ccccn12 the results were SENP1 inh -27.8, SENP7 inh 30.4, SENP6 block 83.0*, SENP8 block-1 63.1*, SENP8 block-2 inactive, SENP8 confirm -22.1, SENP6 confirm 6.8, SENP7 confirm 12.6, Casp3 SENP sel 17.1 and Luc interf 3.0.
For COc1ccc(C2CC(=O)Oc3cc(C)c(Cl)c(C)c32)cc1 (stereo not given) the results were SENP1 inh 0.5, SENP7 inh 0.8 and SENP8 block-2 3.0.
`O=C(Nc1cccc(F)c1)Nc1ccc2c(c1)OCO2` gave HSP90 inh -1.4, SENP1 inh 1.4, SENP7 inh 96.0*, SENP6 block 92.5*, SENP8 block-1 84.9*, SENP8 block-2 -0.2, SENP8 confirm 83.6*, SENP6 confirm 86.5*, SENP7 confirm 99.2*, Casp3 SENP sel 85.5* and Luc interf 79.8*.
Screening COc1ccc(C(=O)O/N=C2\C(=O)N(C)c3ccccc32)cc1 returned SENP1 inh 4.5, SENP7 inh -4.7, SENP6 block -18.0, SENP8 block-1 -16.8 and SENP8 block-2 18.2.
O=C(CC(Nc1ccc(F)cc1)C(=O)O)c1ccccc1 (stereo not given) was read as HSP90 inh -0.8, SENP1 inh -14.0, SENP7 inh 74.4*, SENP6 block 96.0*, SENP8 block-1 82.7*, SENP8 block-2 -29.6, SENP8 confirm 69.2*, SENP6 confirm 82.5*, SENP7 confirm 90.8*, Casp3 SENP sel 83.4* and Luc interf 31.0.
`CCC(=O)Nc1ccc(NC(=O)c2ccccn2)cn1` gave HSP90 inh 3.8, SENP1 inh -0.3, SENP7 inh 2.6, SENP6 block 17.2, SENP8 block-1 -13.7 and SENP8 block-2 14.5.
`O=S1(=O)C[C@@H](N2CCC(Cc3ccccc3)CC2)[C@H](COCc2ccccc2)N1` gave SENP1 inh 1.1 and SENP8 block-2 17.2.
Cc1cccc(NS(=O)(=O)c2nnc(NC(=O)C3CCCCC3)s2)c1 was read as HSP90 inh -2.4, SENP1 inh 1.4, SENP7 inh -10.5, SENP6 block -3.8, SENP8 block-1 -7.8 and SENP8 block-2 16.9.
Screening O=C1Nc2ccccc2N(O)N1c1cc(-c2cccc(Cl)c2)no1 returned HSP90 inh -2.5, SENP1 inh 2.8, SENP7 inh 60.4*, SENP6 block 38.7, SENP8 block-1 57.5*, SENP8 block-2 11.7, SENP8 confirm 83.3*, SENP6 confirm 80.3*, SENP7 confirm 93.1*, Casp3 SENP sel 88.3* and Luc interf 80.8*.
`O=C(O)c1cccc(NC(=O)C2CCCO2)c1` (stereo not given) gave HSP90 inh 1.9, SENP1 inh 2.2, SENP7 inh 13.5, SENP6 block 5.6, SENP8 block-1 -0.5 and SENP8 block-2 8.3.
`Oc1[nH]c2ccccc2c1N=Nc1ccccc1F` gave HSP90 inh 1.6, SENP1 inh -1.8, SENP7 inh 74.8*, SENP6 block 40.9, SENP8 block-1 2.5, SENP8 block-2 24.5, SENP8 confirm 16.0, SENP6 confirm 11.3, SENP7 confirm 35.4, Casp3 SENP sel 19.5 and Luc interf 11.0.
For O=C(O)COc1ccc(-c2nccc(-c3ccccn3)n2)cc1 the results were HSP90 inh -1.3, SENP1 inh 1.6, SENP7 inh -3.8, SENP6 block -35.9, SENP8 block-1 -15.2 and SENP8 block-2 2.7.
`Fc1ccc2nc(Nc3nc4cc5c(cc4s3)OCO5)sc2c1` gave HSP90 inh -7.5, SENP1 inh -18.4, SENP7 inh 4.9, SENP6 block -22.7, SENP8 block-1 -17.5 and SENP8 block-2 -394.6.
For CCNC(=S)NS(=O)(=O)c1ccc(Cl)cc1 the results were HSP90 inh -1.2, SENP1 inh 1.0, SENP7 inh -7.2, SENP6 block -0.7, SENP8 block-1 -8.4 and SENP8 block-2 14.8.
